Screening data as filed in PubChem.
TNAP act hi DEA = activators of human TNAP at high phosphate acceptor concentration; P05186; purified TNAP, CDP-star luminescence, 1 M DEA, 30 min; stronger effect = higher value; 0 = EDTA background, 1 = DMSO-only activity; activation factor at 20 µM; 200,000 tested, under 10 active;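 active = activation factor at least 2 at 20 µM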
Target sequence (P05186 whole entry, looked up): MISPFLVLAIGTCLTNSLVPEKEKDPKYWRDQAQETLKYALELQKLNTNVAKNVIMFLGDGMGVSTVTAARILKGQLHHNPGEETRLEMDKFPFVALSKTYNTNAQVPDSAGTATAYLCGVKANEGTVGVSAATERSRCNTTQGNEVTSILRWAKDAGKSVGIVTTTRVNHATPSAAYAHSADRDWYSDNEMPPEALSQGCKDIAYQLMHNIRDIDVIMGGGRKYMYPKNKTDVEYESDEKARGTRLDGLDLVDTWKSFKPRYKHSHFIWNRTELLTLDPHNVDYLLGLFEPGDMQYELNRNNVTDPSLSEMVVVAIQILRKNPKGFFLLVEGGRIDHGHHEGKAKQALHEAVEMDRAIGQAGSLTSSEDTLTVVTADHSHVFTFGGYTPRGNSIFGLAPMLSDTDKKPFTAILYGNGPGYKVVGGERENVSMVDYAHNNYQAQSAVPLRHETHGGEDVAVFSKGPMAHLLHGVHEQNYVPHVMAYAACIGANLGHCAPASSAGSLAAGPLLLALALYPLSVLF
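Dosing: 20 µM single point. System: human TNAP. Amount: TNAP 1/800 final. Incubation: 30 min, room temperature. Read-out: TNAP activation factor scaled between EDTA and DMSO control wells. Signal: luminescence from CDP-star hydrolysis. Medium: 1 M DEA, pH 9.8, Mg2+, Zn2+. Control set: EDTA negative control, DMSO positive control.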
TNAP inh hi DEA = blocks human TNAP under high phosphate acceptor concentration; P05186; purified TNAP, CDP-star luminescence, 1 M DEA; inhibition, % at 20 µM; actives 0.03% (n = 200,000);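 active = over 50% inhibition of tissue-nonspecific alkaline phosphatase at 20 µM in the single-dose screen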;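 note: plate controls were DMSO wells for no effect and EDTA-quenched wells as full inhibition for full effect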
TNAP inh noacc = TNAP (human) inhibition, acceptor-free conditions | actives 0.26% (n = 200,000) | AID 1012 | purified TNAP, CDP-star luminescence, 30 min | P05186 | inhibition, % at 20 µM;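 active = tissue-nonspecific alkaline phosphatase inhibition above about 50% at 20 µM in the single-dose screen, limit read from the data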;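 note: 0% = DMSO negative control and 100% = EDTA positive control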
L major viab = reduces viability of Leishmania major promastigotes | resazurin fluorescence viability | inhibition, % at 10 µM | actives 9% (n = 200,000) | AID 1063; in the data active = inhibition above about 50%;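 note: promastigotes grown with compound for 44 hours at 28 °C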
HCT116 PTEN-null = PTEN-deleted cell growth suppression. HCT116 PTEN-null viability, CellTiter-Glo, 60 h; stronger effect = lower value. viability, % at 10 µM. actives 1.2% (n = 140,000). AID 827;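 active = viability at or below a set limit, 4 SD under the median of all tested compounds, cut at about 3.7% in these data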;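 note: PTEN knockout HCT116 line with beta catenin targeted HCT116 as companion control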
HCT116 bCat-KO = beta-catenin-lacking colon tumor cell growth suppression. HCT116 beta-catenin knockout viability, CellTiter-Glo, 60 h; stronger effect = lower value. actives 1.5% (n = 140,000). AID 818. viability, % at 10 µM;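 active = viability at or under a set limit, the compound median less 4 SD, cut at about 6% in these data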;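 note: 0% = Hyamine 1622 control at 20 µM and 100% = untreated cell control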
Lmaj promast 1uM = inhibitors of Leishmania major promastigote growth, repeat at 1 uM. AID 1258. actives 13% (n = 1,100). shares compounds with L major viab. inhibition, % at 1 µM. L. major promastigote growth, resazurin fluorescence, 48 h;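 active = inhibition above about 50% in both repeat tests, limit read from the data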
An asterisk follows results filed as active; nt = not tested or not shown. Compounds with a hit are over-represented: about 9.6% of the library has one in this group of screens.

SMILES	TNAP act hi DEA	TNAP inh hi DEA	TNAP inh noacc	L major viab	HCT116 PTEN-null	HCT116 bCat-KO	Lmaj promast 1uM
CCCCc1ccc2[nH]cc(CCN)c2c1	1	-3	-6	100*	4	18	1
CC[n+]1c(/C=C/N(C)c2ccccc2)sc2ccc(Cl)cc21	1	-1	-7	100*	9	9	100*
CC(C)[C@@]1(NC(=O)[C@@H]2C[C@@H]3c4cccc5[nH]cc(c45)C[C@H]3N(C)C2)O[C@@]2(O)[C@@H]3CCCN3C(=O)[C@H](Cc3ccccc3)N2C1=O	1	2	-7	65*	40	46	-2
N#CC1=C(N)Oc2cc(O)ccc2C1c1ccc2c(c1)OCO2 (stereo not drawn)	1	-4	-8	6	nt	nt	nt
CP(=O)(Nc1ccccc1)C(Cl)(Cl)Cl (stereo not drawn)	1	-3	-12	-9	nt	nt	nt
O=C(c1ccccc1F)c1cn(Cc2ccc(F)cc2)c2ccccc12	1	-2	-8	37	82	82	nt
O=C(NCC(c1cccnc1)N1CCN(c2ccc(F)cc2)CC1)Oc1ccccc1 (stereo not drawn)	1	-1	0	93*	79	78	78*
Cc1oc(-c2ccc(F)cc2F)nc1CN1C[C@@H]2C[C@@H](C1)c1cccc(=O)n1C2	1	1	-3	-2	nt	nt	nt
CCOc1cccc(CNC2CN3CCC2CC3)c1 (stereo not drawn)	1.1	-6	-9	99*	101	103	-19
CCOC(=O)c1c(C)[nH]c(C(=O)C(Cc2ccccc2)N(C)C)c1C (stereo not drawn)	1	-3	-3	99*	108	94	-8
CC(C)C[C@H]1C(=O)N2CCCC2[C@]2(O)O[C@](NC(=O)[C@@H]3C=C4c5cccc6[nH]cc(c56)CC4N(C)C3)(C(C)C)C(=O)N12 (stereo partly drawn)	0.9	6	-2	59*	85	87	1
COc1cc(OC)c(OC)cc1/C=C1\C(=O)NC(=O)N(Cc2ccccc2)C1=O	1.1	-5	-11	-6	nt	nt	nt
O=C1C2CCCN2C(c2cccnc2)N1c1ccc(Cl)c(Cl)c1 (stereo not drawn)	1.1	-7	-12	96*	87	94	8
Cn1c(O)c(C=NCc2cccs2)c(=O)n(C)c1=O	1.1	-7	-22	-4	nt	99	nt
COc1ccc(C(=O)C2CCCN(Cc3ccon3)C2)cc1OC (stereo not drawn)	1	0	-3	12	nt	nt	nt
O=P(Nc1ccccc1)(Nc1ccccc1)Oc1ccc(Cl)cc1	1.1	-7	-13	71*	68	68	-5
Cc1ccc(-n2c(O)c(/C=C/C=Nc3ccccc3)c(=O)[nH]c2=O)cc1	1	3	-10	-5	92	95	nt
CC1=CC2/C=C(\C)CCC(O)C(O)/C=C/C(=O)C23C(=O)NC(CC(C)C)C3C1C (stereo not drawn)	1.1	-7	-4	97*	nt	nt	48
CCC1(C)OC(c2ccccc2)=C/C(=C/C=C2C(=O)NC(=O)NC2=O)O1 (stereo not drawn)	0.9	11	38	-8	nt	nt	nt
CCn1nc(/C=C/c2ccccc2)nc2c(=O)n(C)c(=O)nc1-2	1	2	4	101*	nt	nt	81*
O=C(Nc1ccc(Cl)cc1C(=O)c1ccccc1Cl)c1ccco1	1.1	-5	-10	-4	96	82	nt
Cc1ccc(OCC(=O)Nc2ccc(Cl)cc2C(=O)c2ccccc2)cc1	1	-2	-1	25	90	87	nt
